pIC50: −log10 of the molar value. Active and inactive are the calls of the source. The rule behind the calls is not given here.

Usually Emax stands for the greatest response seen or fitted, relative to the assay's reference. The term pIC50 denotes the IC50 on a negative log10 scale, so that one unit is a factor of ten.

The target in experiment [1] is T1, Calmodulin-1 (Homo sapiens, UniProt P0DP23). As to the kind of experiment: Ratio of chlorpromazine IC50 to compound IC50 for human recombinant calmodulin.
The subject of experiment [2] is Aorta. As to the kind of experiment: Vasorelaxant activity in Wistar rat endothelium-denuded thoracic aortic ring assessed as inhibition of noradrenaline-induced contraction treated after noradrenaline challenge measured after 60 mins relative to control. In kind it is functional. The conditions noted are these: 1 h.
For experiment [3], the system named is Aorta. As to the kind of experiment: Vasorelaxant activity in Wistar rat endothelium-denuded thoracic aortic ring assessed as inhibition of noradrenaline-induced contraction treated after noradrenaline challenge measured after 60 mins. The experiment is classed as functional, tissue-based. To be noted: for pIC50: 1 h. An outline of the steps:
(§1)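 Thoracic aortic rings (3–5 mm) from Wistar rats (200–300 g), endothelium intact or manually removed, were held in Krebs at 37 °C gassed O2/CO2 (9:1) at 3.0 g resting tension. Three NA (0.1 µM) primings were given; endothelium status was checked by carbachol (1 µM) relaxation. Rings precontracted with NA received compounds in quarter-log cumulative concentrations under isometric recording. n=6 animals.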

The target of experiment [4] is T1, Calmodulin-1. As to the kind of experiment: Inhibition of human recombinant calmodulin assessed as inhibition of calmodulin-sensitive cAMP phosphodiesterase activation after 15 mins by spectrophotometric analysis.
Experiment [5] has as its system Aorta. As to the kind of experiment: Vasorelaxant activity in Wistar rat endothelium-intact thoracic aortic ring assessed as inhibition of noradrenaline-induced contraction treated after noradrenaline challenge measured after 60 mins relative to control. To be noted: 1 h. In kind it is functional.
Experiment [6] deals with Aorta. As to the kind of experiment: Vasorelaxant activity in Wistar rat endothelium-intact thoracic aortic ring assessed as inhibition of noradrenaline-induced contraction treated after noradrenaline challenge measured after 60 mins. In kind it is functional, tissue-based. The conditions noted are these: for pIC50: 1 h. An outline of the steps:
as §1

In experiment [7] the test system is Aorta. As to the kind of experiment: Vasorelaxant activity in Wistar rat endothelium-intact thoracic aortic ring assessed as inhibition of noradrenaline-induced contraction treated after noradrenaline challenge measured after 60 mins in presence of chlorpromazine. In kind it is functional, tissue-based. Summed up: (§2)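 Rat aortic rings (endothelium intact or denuded) in 37 °C Krebs under 3.0 g tension were preincubated with chlorpromazine (1 µM). They were then contracted with NA, and compound was added in quarter-log cumulative concentrations while isometric tension was recorded. n=6 animals.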

The test system of experiment [8] is Aorta. As to the kind of experiment: Vasorelaxant activity in Wistar rat endothelium-denuded thoracic aortic ring assessed as inhibition of noradrenaline-induced contraction treated after noradrenaline challenge measured after 60 mins in presence of chlorpromazine. The experiment is classed as functional, tissue-based. An outline of the steps:
as §2

For experiment [9], the target named is T1, Calmodulin-1. As to the kind of experiment: Inhibition of calmodulin assessed as inhibition of calmodulin-calcium-PDE1 complex formation. Summed up: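 Human recombinant CaM (0.08 µg) was preincubated 30 min with 0.015 units bovine-brain PDE1 and 0.063 units 5'-nucleotidase in Tris–HCl/imidazole buffer with Mg acetate, 2.5 mM CaCl2 and BSA, pH 7.0. Compounds at 0.5–65 µM in ACN/water (1:1) were added for 30 min. cAMP started a 15-min reaction, and malachite green read phosphate at 700 nm. IC50 came from hyperbolic fit, n≥6.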

Experiment [10] concerns the target T1, Calmodulin-1. Put plainly: Inhibition of calmodulin assessed as inhibition of calmodulin-calcium-[…] complex formation.

For `O=c1c(O)c(-c2ccccc2)oc2ccccc12` [FLAVONOL], the Ratio IC50 in [1] came out at 0.36. The maximal effect (Emax) came to 29.8% in [2] and 67.8% in experiment [5]. The inhibition result in [3], in [4] and in [6] was “Dose-dependent effect” each time. Besides, the figures for the negative logarithm of the IC50 (pIC50) in [3], in experiment [4] and in [6] were 3.61, 4.26 and 3.69, respectively.
Regarding `C[N+](C)(C)CCOC(N)=O` [CARBACHOL], the maximal effect (Emax) in experiment [5] is 88.6%. In [6], the pIC50 is 6.10.
Turning to `O=c1cc(-c2ccccc2)oc2cc(O)cc(O)c12` [CHRYSIN], the Ratio IC50 in experiment [1] came to 1.03. Further, the Emax in [2] was found to be 16%; in experiment [5] it was 44.8%. The inhibition result in experiment [3], in experiment [4] and in experiment [6] was “Dose-dependent effect” each time. Also, the negative-log IC50 (pIC50) in experiment [3] is 3.97; in experiment [4], 4.48; in experiment [6], 4.12.
In the case of `COC(=O)C1=C(C)NC(C)=C(C(=O)OC)C1c1ccccc1[N+](=O)[O-]` [NIFEDIPINE], the maximal response (Emax) in [2] came to 102%. In addition, in experiment [3], the negative logarithm of the IC50 (pIC50) is 7.70.
Consider `O=c1c(O)c(-c2ccc(O)c(O)c2)oc2cc(O)cc(O)c12` [QUERCETIN], for which, in experiment [1], the Ratio IC50 came to 2.82. For the same compound, the Emax in experiment [2] came out at 43.2%; in experiment [5], 83.2%. Further, the inhibition result in experiment [3], in [4] and in experiment [6] was “Dose-dependent effect” throughout. Moreover, the results for the negative-log IC50 (pIC50) in experiment [3], in experiment [4] and in [6] were 3.65, 4.89 and 3.79, respectively.
For `O=c1cc(-c2ccccc2)oc2ccc(O)cc12` [6-HYDROXYFLAVONE], the Ratio IC50 in experiment [1] amounted to 3.89. The Emax came out at 51.8% in experiment [2] and 105% in experiment [5]. The result in [7] and in experiment [8] was Active. Moreover, the inhibition result in experiment [3], in experiment [4] and in [6] was “Dose-dependent effect” throughout. Further, the pIC50 is 3.95 in [3], 5.29 in [4] and 4.68 in experiment [6].
Take `COc1ccc([C@@H]2CC(=O)c3c(O)cc(O[C@@H]4O[C@H](CO[C@@H]5O[C@@H](C)[C@H](O)[C@@H](O)[C@H]5O)[C@@H](O)[C@H](O)[C@H]4O)cc3O2)cc1O` [HESPERIDIN]: the results for the negative-log IC50 (pIC50) in experiment [9] and in experiment [10] were 4.13 and 4.15, respectively.
For the compound `O=C1C[C@@H](c2ccc(O)cc2)Oc2cc(O)cc(O)c21`, the inhibition result in experiment [4] is “Dose-dependent effect”.
Take `O=c1cc(-c2ccccc2)oc2ccccc12` [FLAVONE]: the Ratio IC50 in experiment [1] was 0.34. For the same compound, the Emax came to 81% in experiment [2] and 98.6% in experiment [5]. Besides, the inhibition result in [3], in experiment [4] and in [6] was “Dose-dependent effect” throughout. The pIC50 in [3] is 3.69; in experiment [4] it was 3.99; in [6] it was 4.34.
Regarding `O=c1cc(-c2ccccc2)oc2cc(O)ccc12` [7-HYDROXYFLAVONE], in [1], the Ratio IC50 turned out to be 0.54. Also, the Emax in experiment [2] was 40.4%; in experiment [5], 80.6%. Besides, the inhibition entry in [3], in [4] and in [6] was “Dose-dependent effect” throughout. Moreover, the pIC50 in experiment [3] is 3.78; in [4] it was 4.43; in experiment [6], 4.42.

For the origin of these results see ChEMBL document CHEMBL1641572, “Vasorelaxant effect of flavonoids through calmodulin inhibition: Ex vivo, in vitro, and in silico approaches” (Bioorg Med Chem, 2011).
